From the EternaBench riboswitch data

System: MS2 coat protein
Assay: apparent Kd, MS2 coat protein; higher = weaker binding; RNA-MaP array; FMN 200 µM where present
Outline: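 On Illumina sequencing-chip clusters, designs were transcribed by stalled E. coli RNA polymerase and titrated with SNAP-549-labelled MS2 coat protein (0.7 or 1.5 nM, doubling to 3 µM), without and then with constant ligand, in 100 mM Tris-HCl pH 7.5, 80 mM KCl, 4 mM MgCl2, BSA, DTT, yeast tRNA and Tween-20. Apparent Kd is the median of filtered per-cluster curve fits to green signal normalised to red-channel RNA signal and control-cluster median Fmax.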

[1] = designed as: OFF switch for flavin mononucleotide, no ligand
[2] = ligand present: flavin mononucleotide, designed as: OFF switch for flavin mononucleotide
[3] = designed as: ON switch for flavin mononucleotide, no ligand
[4] = ligand present: flavin mononucleotide, designed as: ON switch for flavin mononucleotide

| Sequence | apparent Kd [1] [nM] | apparent Kd [2] [nM] | apparent Kd [3] [nM] | apparent Kd [4] [nM] |
| --- | --- | --- | --- | --- |
| AUAGUUUUCAUAGGAUAUUGAAUUAUAUUUAAUCAAGAAGGAUGAAUACAUGAGGAUCACCCAUGUUAACAUGGAUUAAGUAGU | 20.9 | 44.3 | – | – |
| AAUUAGGUCACAGGAUAUACAACUUCCAAUGCUGUAGAAGGGUGUCACAUACUUAGCUGACAUGAGGAUCACCCAUGUAUCCAC | – | – | 184 | 70.5 |
| GGAUAGGACAGAGGAUAUACGUGCUAGAGAUACUUGCAAAAUUUCCUCACAUGAGGAUCACCCAUGUAGAAGGCUGUCCUAUCG | 56 | 489 | – | – |
| AAAAAACAUGAGGAUCACCCAUGUAAGGAUAUCUAAAAUAAAAGAAAAAUAAAGAAAAGGAGAAGGUACAAGGA | 24.5 | 35.1 | – | – |
| AAUCAUUAUCGUUAUUUAUAUUAUUCAGAAGGACAAUUAAUAGCACAUGAGGAUCACCCAUGUUUGUAGGAUAUGAUGUUAUAC | – | – | 15.2 | 7.95 |
| GGACAUGGGAAACCACAUGGAGAUAAGGAUAUAUAGAUGACAUGAGGAUCACCCAUGUAUGGCGAAUAGAAGGUAUGAGUGUGA | – | – | 153 | 16.2 |
| AAGUGUGGAUGAGGAUAUCAGCUGUAACUGACGUCGACAUGAGGAUCACCCAUGUUGCUAUAGGGUGAGAAGGCAUUUGCGCAA | – | – | 585 | 75.1 |
| GCCCGACAUGAGGAUCACCCAUGUGGGAAACCGCGAGGAUAUCCGGGCCCGAAAGGGCCCGGAGAAGGCGCCGGGC | – | – | 12.5 | 10.9 |
| UCGAUGCUAGGAUAUACUAAUAAAACUACUGUAGUGUCUUCACAUGAGGAUCACCCAUGUAGAAGGAGCAUCUA | 28.3 | 21.8 | – | – |
| AGUCAUACAGGAUAUACAUGAGGAUCACCCAUGUAAAUCCUAAAAAGAAAAUCCUCAUGUAGAAGGGUAUGACA | 13.6 | 9.24 | – | – |
| AGCUGGUGACAGCAUCCAUCAAAACAUGAGGAUCACCCAUGUAGAAGGCUGUACGGUUACCGUACAGAGGAUAUACAAUGAUGU | 15.2 | 26.2 | – | – |
| AAGAAGUCAGGAUAUGCUGCUCGUCACUUGCGUGAUGAGUAGCAGAAGGGACAUGAGGAUCACCCAUGUGGAGA | 114 | 241 | – | – |
| AGCGGAGACAUGAGGAUCACCCAUGUCAGUGCCGGCGAUACCAGAAGGCCCGGCGGGCCUCGCCGGGAGGAUAUGGGUUCAACA | – | – | 13.1 | 8.39 |
| UUUAGUUCAGGAUAUGUAGAUUUUAACAUGAGGAUCACCCAUGUAAAUCCUGAUCCUGCUACAGAAGGGAACAUUU | 17 | 20.7 | – | – |
| CAGGAGAACACAGGAUAUCCGUAAGACAUGAGGAUCACCCAUGUUUGUGGCCCGCCAGGGCUGACGGAGAAGGGUGACUCGCAC | – | – | 9.04 | 5.81 |
| AUUUUAAAGGGAGGAUAUACAUGAGGAUCACCCAUGUAAACGUGAGGAUCACCCAUGUUAACAAUGUAGAAGGCCUAUAUCUAU | 41.1 | 31 | – | – |
| GUGGUACAUGAGGAUCACCCAUGUUAGGAUAUCGCGUGAGGUAAAACUUACACACACACGAGAAGGGACGUCUU | 45.9 | 41 | – | – |
| GUUCAACAUGAGGAUCACCCAUGUAGAAGGCGCUCCGACAUUUUGUAGAACGAGGUGGGUGCGGGCGAGGAUAUACGUGGCGCU | 48.4 | 89.6 | – | – |
| ACUUCUAAGCAGAAGGCAGUCAUAGUAUUCGUCAUGUAGACAUGAGGAUCACCCAUGUAUAGUACUGAGGAUAUGCUUGGAUAG | 24 | 24.4 | – | – |
| AGAUUUGUACAUGAGGAUCACCCAUGUUAAUAGGUGUUUGUCAGAAGGCAUUAAUAGAGAUUUAAUGAGGAUAUGAUGUUACAA | – | – | 49.3 | 35.2 |
| AAAUUUAACGAAGGAUAUGCUUACAUGAGGAUCACCCAUGUGUGCCUUGUGAUGCUGAUUAGGUUGCAGAAGGUCGUAUACAUA | 135 | 174 | – | – |
| CCUCGACAUGAGGAUCACCCAUGUCAGGAUAUUGUGUCUCGGGUUUUUUACCGAAAGGCGAGAAGGGAUGUGUG | 16.1 | 21 | – | – |
| GUGCGGUAGGAGAAGGACGGAGGCUUCUUUUCAUACAUGAGGAUCACCCAUGUAGGAUAUCCUACCUCACGCGGCCUCCUUCUG | 4.77 | 4.99 | – | – |
| CCUCCACAUGAGGAUCACCCAUGUCAGGAUAUCGUGUGUUUUUUUUCGGUCUUUCGUGCGAGAAGGGACGUCUU | 30.5 | 33.8 | – | – |
| CUUUUGUGAGGAUAUCAGUAGUAAAUAAAUAAAUUUACUACUGAGAAGGCACAUGAGGAUCACCCAUGUUCCUC | 39.1 | 292 | – | – |
| UGCGUACAAGCAGACAUGAGGAUCACCCAUGUAGUCUUAUGCGAGGAUAUCGGGAAGGAGGAUUCCGAGAAGGUGCGGUGAGCC | – | – | 25.4 | 21.9 |
| GACAUGAGGAUCACCCAUGUCCAACCAGAAGGCCAGGAAUCGGACCCGAGUAUCGGGUUCGAGAUGGAGGAUAUGGGCGCCGAA | – | – | 75.1 | 33.7 |
| GGUCGUCACAUUAACAUGAGGAUCACCCAUGUCAAAUAACAUGAGGAUAUGCAUCCUAAUUGGAUGCAGAAGGCAUGGACGACC | – | – | 6.72 | 5.39 |

| Sequence | apparent Kd [1] [nM] | apparent Kd [2] [nM] | apparent Kd [3] [nM] | apparent Kd [4] [nM] |
| --- | --- | --- | --- | --- |
| GGUUGUCAUAGUCAUCCUUUCCGUACAUGAGGAUCACCCAUGUAGGAUAUGCUACUCACGGUGUGGCAGAAGGGCGUGUGUCUU | 17.9 | 19.9 | – | – |
| AAUUAACUCACAGGAUAUAGCAGAGGUCGAGUGAACUUACACGCGACGAGGCUAGAAGGGUGACCACAUGAGGAUCACCCAUGU | – | – | 872 | 103 |
| AGUUAAUAUCGAGGAUAUAAGUCUAGGACAUGAGGAUCACCCAUGUAUGUCUUAGAAGGCGAUAUUAACAGCAUGUUACAUGCA | – | – | 28.3 | 6.89 |
| AAUAACAGAGGAUAUACUGUUUUAUGUGUUUGUUAUUUUGAACAUGAGGAUCACCCAUGUAGAAGGCUGAAUAA | 24.6 | 22.1 | – | – |
| UUACUGUUAUAGAAGGGUAUUUGGGAAUUACAUGAGGAUCACCCAUGUUUUAUAGGAUAUGUAUAUAGUAUUUAAUCAAGUUUA | 17.8 | 15.7 | – | – |
| GCCAGCGCAUGAGGAUAUGCUCCCGUUUCGGGAGCAGAAGGCAUGUCAUAAGACAUGAGGAUCACCCAUGUAGUCAAGAUGGCA | – | – | 340 | 15.7 |
| GUUUUUUUUAGUUCAUACUAUAAGAUAGAAGGUGAAAUAUAGACAUGAGGAUCACCCAUGUAAUUCAAGGAUAUGUAGUUACUC | – | – | 44.1 | 24.8 |
| UUAUGCUUUGAGAAGGUACAAACUACAUAUUGCGCACAUGAGGAUCACCCAUGUUGGUGAAUAAGUAAGGAUAUUAGACUGUGC | 133 | 102 | – | – |
| AUAUGAAAGAUAGGAUAUACUGAGGUUGAAUGGGUAGAAGGAUCGAUAGUGGAGAAGACAUGAGGAUCACCCAUGUUGUGGAUU | – | – | 656 | 237 |
| AUGAGAGCAGGAUAUGCAGGUGUGCCGGAAGAAAGAAGAGGACAUGAGGAUCACCCAUGUAGAAGGGCUAACCC | 41.1 | 19.8 | – | – |
| GUACCUUAUGAGAAGGCGAUCAUGAAACAUGAUCGAGGAUAUCAUGUAAACAUGAGGAUCACCCAUGUAUGGGUAUUAUGGUAC | – | – | 191 | 25.6 |
| UACCUCACUUCUUUGACUCACAUGAGGAUCACCCAUGUAAUAUAGGAUAUGCAUUUUAUUUCUUUGCAGAAGGAUAUUAGUUUU | 42.8 | 79.2 | – | – |
| GGAUUUGGUCCAAUUUCGGUGAGUAAGGAUAUGCAUGGCAUACAUGAGGAUCACCCAUGUUGUCGGCAGAAGGUGCCACAACGU | – | – | 45.7 | 16.3 |
| AAGCGCUACAUGAGGAUCACCCAUGUUCCGAGGCAGAUUUCACAGGAUAUCCCAAUUGGCCCAAGGGAGAAGGGUGAUGGCCAA | – | – | 79.1 | 23.6 |
| GGAGACCUCACAGGAUAUGCUGGACUUUGUCCAGCAGAAGGGUGACUAAACAUGAGGAUCACCCAUGUGGUCUCCAAAUUUAAU | – | – | 740 | 68.2 |
| GUCAAAACCAUACUGGUCGACGGUCAGGAUAUACAUGAGGAUCACCCAUGUGCUAUUGAUACUAUGUAGAAGGGACCCACCGCA | 16.2 | 30 | – | – |
| ACGCCCUGAGGAUAUCUUUUCCCGUACAUGAGGAUCACCCAUGUUUUCCUCCGUGCUUCGAGAGAAGGCAGGCCCA | 807 | 436 | – | – |
| UUGGACGUCGUAGGAUAUGUUGGAUAUUCCUACAUGAGGAUCACCCAUGUUGACAUGGAAGAAGGACAGAAGGACGAUGUCCAU | – | – | 5.08 | 4.49 |
| UGGCGCAUGUGAGGAUAUAAUGGGUAGUAACUAUUAGAAGGUACAUGAGGAUCACCCAUGUACUUGGGUUUAUCAGGAACUCCU | 7.02 | 6.7 | – | – |
| GGGCUGUCAGGAUAUCUCGGGCUCGGGUAAACUCGGGCUCGGGAGAAGGGACAUGAGGAUCACCCAUGUGGCCC | 30.4 | 33 | – | – |
| AGUUUGUGAGGAUAUCCAAUAUAUGACAUGAGGAUCACCCAUGUUUCCACUCGUACCUCCGGAGAAGGCACUGCGU | 30.7 | 26.9 | – | – |
| GGUGGACAUGAGGAUCACCCAUGUGAGGAUAUCGGCCGGUUCGCGGUGGCUGGCGUCUCGAGAAGGCGCAUAGU | 36.9 | 40.2 | – | – |
| UGAGCAUGAGGAUAUACAAGGCGUGCCGUAGCACGAGGUCUACAUGAGGAUCACCCAUGUAGAAGGCAUGUUCU | 16.8 | 36.9 | – | – |
| UUUAUGUCAGGAUAUACAUGAGGAUCACCCAUGUAUAUCUAAAAAUAUACAUGGGAAUGUAGAAGGGACCUCCU | 53 | 46.3 | – | – |
| CUAUAGAUAUGAGGAUAUGUAUAUCCAACAUGAGGAUCACCCAUGUUGAUGAUCACGUAUGUAAAGCAGAAGGCAUAUCUAUAG | – | – | – | 6.41 |
| GAUCCUUCUGUUAGGAUAUGCUUUGGGCUUCCGCUGCAGAAGGAACAUGAGGAUCACCCAUGUCCGAUGCCGUC | 74 | 89.4 | – | – |
| UUGUUGUAUGAAGGAUAUACUUAACAUGAGGAUCACCCAUGUGGUGUUGUGAGUGAGUGAGUUUAGUAGAAGGUCAAUUCUUUU | 221 | 201 | – | – |
